Laboratory results as given in ChEMBL document CHEMBL1772981, “Discovery of 2-arylbenzoxazoles as upregulators of utrophin production for the treatment of Duchenne muscular dystrophy” (J Med Chem, 2011).
In brackets after ≈: the same amount, converted by molar mass.

How the values were obtained:
Mus musculus [1] = organism: Mus musculus; assay: Activation of UTRN promoter in mouse H2K cells assessed as upregulation of UTRN production at 10 uM after 72 hrs by RT-PCR analysis; assay type: functional
Procedure, shortened: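 H2K cells were seeded at 25000 per well, left 24 h, then dosed for 72 h in 1% DMSO final. Total RNA was extracted and reverse transcribed. qPCR used an amplicon spanning the UTRN exon 3–4 boundary, with β-actin as the endogenous control, and was quantified by ΔΔCT. Values are % UTRN relative to DMSO control (=100), with P value.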

Mus musculus [2] = organism: Mus musculus; assay: Activation of UTRN promoter in mouse H2K cells assessed as upregulation of UTRN production after 48 hrs by luciferase reporter linked assay; assay type: functional, cell-based; details: Mus musculus, H2K, 48 h
Procedure, shortened: (§1)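 H2K myoblasts stably carrying a utrophin (UTRN) promoter–luciferase reporter were plated 24 h before dosing and exposed to compound for 48 h. Luciferase was read by luminescence (Steady-Glo). The primary screen was at 10 μM and the secondary at six concentrations for EC50, both in triplicate. Non-EC50 values are % of the reference upregulator's maximum, given with the concentration at maximum.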

Mus musculus [3] = organism: Mus musculus; assay: Activation of UTRN promoter in mouse H2K cells assessed as upregulation of UTRN production at 30 uM after 48 hrs by luciferase reporter linked assay; assay type: functional; procedure, shortened: as §1
Mus musculus [4] = organism: Mus musculus; assay: Activation of UTRN promoter in mouse H2K cells assessed as upregulation of UTRN production at 3 uM after 48 hrs by luciferase reporter linked assay; assay type: functional; procedure, shortened: as §1
Mus musculus [5] = organism: Mus musculus; assay: Activation of UTRN promoter in mouse H2K cells assessed as upregulation of UTRN production at 10 uM after 48 hrs by luciferase reporter linked assay; assay type: functional; procedure, shortened: as §1
[6] = Half life in human liver microsomes; assay type: ADME, Microsome
[7] = Half life in mouse liver microsomes; assay type: ADME, Microsome
Mus musculus [8] = assay: Tmax in CD1 mouse at 10 mg/kg, ip; assay type: ADME, organism-based; design: dose 10 mg/kg, route intraperitoneal; details: in vivo
Procedure, shortened: (§2)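 Male CD1 mice were dosed i.p. at 10 mg/kg in 95% PBS containing 0.1% Tween 20 and 5% DMSO. Plasma was sampled at 5–360 or 5–480 min. AUC is in μg.min/mL. Half-life was not calculated where the log concentration–time plot lacked a linear region of at least three points.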

[9] = Aqueous solubility of the compound by turbidimetry; assay type: physicochemical; details: buffer
Procedure, shortened: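 Turbidimetric aqueous solubility, reported as the final test compound concentration.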

Mus musculus [10] = assay: Half life in CD1 mouse at 10 mg/kg, ip; assay type: ADME, organism-based; design: dose 10 mg/kg, route intraperitoneal; details: in vivo; procedure, shortened: as §2
Mus musculus [11] = assay: Cmax in CD1 mouse at 10 mg/kg, ip; assay type: ADME, organism-based; design: dose 10 mg/kg, route intraperitoneal; details: in vivo; procedure, shortened: as §2
Mus musculus [12] = assay: AUC in CD1 mouse at 10 mg/kg, ip; assay type: ADME, organism-based, Plasma; design: dose 10 mg/kg, route intraperitoneal; details: in vivo; procedure, shortened: as §2

SMILES | EC50 (Mus musculus [2]) [µM] | other results
CC(C)C(=O)Nc1ccc2nc(-c3ccc(Cl)c(Cl)c3)oc2c1 | 4 | Activity (Mus musculus [1]): 111.5%
CC(C)C(=O)Nc1ccc2[nH]c(-c3ccc(Cl)cc3)nc2c1 | 10 | 
CCS(=O)(=O)c1ccc2oc(-c3cccc(Oc4ccccc4)c3)nc2c1 | > 30 | 
CC(C)C(=O)Nc1cc2oc(-c3ccc(Cl)cc3)nc2cc1Cl | > 30 | 
CC(C)C(=O)Nc1ccc2oc(-c3cccc(Cl)c3Cl)nc2c1 | 10 | 
O=C(Cc1ccccc1)Nc1ccc2oc(-c3ccc(Cl)cc3)nc2c1 | 5 | 
CCS(=O)(=O)c1ccc2oc(-c3ccccc3Cl)nc2c1 |  | Activity (Mus musculus [3]): 62%
CCC(=O)Nc1ccc2oc(-c3ccc(Cl)cc3)nc2c1 |  | Activity (Mus musculus [4]): 85%
CCN(CC)c1ccc(-c2nc3cc(NC(=O)C(C)C)ccc3o2)cc1 |  | Activity (Mus musculus [5]): 12%
CCS(=O)(=O)c1ccc2oc(-c3ccc(Oc4ccccc4)cc3)nc2c1 | > 30 | 
CCS(=O)(=O)c1ccc2oc(-c3ccc4sccc4c3)nc2c1 |  | half-life [6]: 59 min; Activity (Mus musculus [5]): 86%
O=C(CCc1ccccc1)Nc1ccc2oc(-c3ccc(Cl)cc3)nc2c1 | > 30 | 
CC(C)C(=S)Nc1ccc2oc(-c3ccc(Cl)cc3)nc2c1 | > 30 | 
CCCC(=O)Nc1ccc2oc(-c3ccc(Cl)cc3)nc2c1 | 3.5 | 
CCS(=O)(=O)c1ccc2oc(-c3ccc4[nH]ccc4c3)nc2c1 |  | Activity (Mus musculus [5]): 81%
O=S(=O)(O)c1ccc2oc(-c3ccc(Cl)cc3)nc2c1 | > 30 | 
CC(C)C(=O)Nc1ccc2oc(-c3cc(Cl)ccc3Cl)nc2c1 | > 30 | 
CCS(=O)(=O)c1ccc2oc(-c3ccco3)nc2c1 | > 30 | 
CS(=O)(=O)c1ccc2oc(-c3ccc(Cl)cc3)nc2c1 |  | Activity (Mus musculus [5]): 53%
CC(C)C(=O)Nc1ccc2oc(-c3ccc(Cl)cc3)nc2c1 | 0.4 | half-life [7]: 19.3 min; Tmax (Mus musculus [8]): 15 min; half-life [6]: 286 min; solubility kinetic [9]: 3 µM (≈ 0.944 µg/mL); t1/2 (Mus musculus [10]): 136 min; Cmax (Mus musculus [11]): 2.807 µg/mL; AUC (Mus musculus [12]): 3.82 µg·h/mL
CS(=O)(=O)c1ccc2oc(-c3ccc4ccccc4c3)nc2c1 |  | half-life [7]: 33.4 min; Activity (Mus musculus [4]): 95%
CCS(=O)(=O)c1ccc2oc(-c3cc4ccccc4cn3)nc2c1 |  | Activity (Mus musculus [5]): 63%
O=C(Nc1ccc2oc(-c3ccccc3)nc2c1)c1ccccc1 | > 30 | 
CC(C)S(=O)(=O)Nc1ccc2oc(-c3ccc(Cl)cc3)nc2c1 | > 30 | 
CCCS(=O)(=O)c1ccc2oc(-c3ccc(Cl)cc3)nc2c1 | > 30 | 
Cc1ccc(-c2nc3cc(NC(=O)C(C)C)ccc3o2)cc1 |  | Activity (Mus musculus [5]): 95%
CCC(=O)c1ccc2oc(-c3ccc(Cl)cc3)nc2c1 | 0.9 | half-life [7]: 13 min

SMILES | EC50 (Mus musculus [2]) [µM] | other results
CCS(=O)(=O)c1ccc2oc(-c3cccc4ccccc34)nc2c1 | > 30 | 
COc1ccc(-c2nc3cc(NC(=O)C(C)C)ccc3o2)cc1 |  | Activity (Mus musculus [5]): 132%
CC(C)S(=O)(=O)c1ccc2oc(-c3ccc(Cl)c(Cl)c3)nc2c1 |  | Activity (Mus musculus [5]): 45%
CCS(=O)(=O)c1ccc2oc(-c3ccc(Cl)cn3)nc2c1 | > 30 | 
CCS(=O)(=O)c1ccc2oc(-c3cccc(Cl)c3)nc2c1 | > 30 | 
CCS(=O)(=O)c1ccc2oc(-c3ccc4ncccc4c3)nc2c1 | 1.9 | 
CCS(=O)(=O)c1ccc2oc(-c3ccc4c(c3)OCO4)nc2c1 | 4.2 | 
CCS(=O)(=O)c1ccc2oc(-c3ccc4nccnc4c3)nc2c1 | > 30 | 
CC(C)C(=O)Nc1ccc2oc(-c3ccc(Cl)cc3Cl)nc2c1 |  | Activity (Mus musculus [5]): 53%
CCS(=O)(=O)c1ccc2oc(-c3cccc(Cl)c3F)nc2c1 | > 10 | 
CC(C)NC(=O)c1ccc2oc(-c3ccc(Cl)cc3)nc2c1 | > 30 | 
CC(C)C(=O)Nc1ccc2nc(-c3ccc(Cl)cc3)oc2c1 | 3 | 
CC(C)C(=O)N(C)c1ccc2oc(-c3ccc(Cl)cc3)nc2c1 | > 30 | 
CCC(=O)Nc1ccc2oc(-c3ccccc3)nc2c1 | 0.8 | 
CC(C)C(=O)Nc1ccc2sc(-c3ccc(Cl)cc3)nc2c1 | 1.2 | 
CCS(=O)(=O)c1ccc2oc(-c3cccc(Cl)c3Cl)nc2c1 |  | Activity (Mus musculus [5]): 40%
CCS(=O)(=O)c1ccc2oc(-c3ccc4c(c3)CCC4)nc2c1 | 2.3 | half-life [6]: 20 min
CCS(=O)(=O)c1ccc2oc(-c3ccccc3)nc2c1 |  | Activity (Mus musculus [5]): 69%; solubility kinetic [9]: 100 µM (≈ 28.7 µg/mL)
CCS(=O)(=O)c1ccc2nc(-c3ccc(Cl)cc3)oc2c1 | > 30 | 
CCCc1nc2cc(S(=O)(=O)CC)ccc2o1 |  | Activity (Mus musculus [5]): 14%
CC(=O)Nc1ccc2oc(-c3ccccc3)nc2c1 | 3 | 
Nc1ccc(-c2nc3cc(N)ccc3o2)c(O)c1 | 3.5 | 
CC(C)C(=O)Nc1ccc2oc(-c3cccc(Cl)c3)nc2c1 | 4.5 | 
CC(C)C(=O)Nc1ccc2oc(-c3ccccc3Cl)nc2c1 | 1.1 | 
CC(C)C(=O)Nc1ccc2oc(-c3ccc(F)cc3)nc2c1 | 0.9 | half-life [7]: 16.1 min
CC(C)C(=O)Nc1ccc2oc(-c3ccc(C(F)(F)F)cc3)nc2c1 |  | Activity (Mus musculus [5]): 22%
CCS(=O)(=O)c1ccc2oc(C3CCc4ccccc4C3)nc2c1 (configuration not stated) |  | Activity (Mus musculus [5]): 32%

SMILES | EC50 (Mus musculus [2]) [µM] | other results
C[C@H](N)C(=O)Nc1ccc2oc(-c3ccc(Cl)cc3)nc2c1 |  | Activity (Mus musculus [4]): 35%
CC(C)S(=O)(=O)c1ccc2oc(-c3ccc(Cl)cc3)nc2c1 | 10.2 | 
CCS(=O)(=O)c1ccc2oc(C3CCCCC3)nc2c1 |  | Activity (Mus musculus [5]): 25%
CCN(CC)S(=O)(=O)c1ccc2oc(-c3ccc(Cl)cc3)nc2c1 |  | Activity (Mus musculus [5]): 28%
CCS(=O)(=O)c1ccc2oc(-c3cnc4ccccc4c3)nc2c1 | > 30 | 
CCCCC(=O)Nc1ccc2oc(-c3ccccc3)nc2c1 |  | Activity (Mus musculus [5]): 69%
CCS(=O)(=O)c1ccc2oc(-c3ccc(-c4ccccc4)cc3)nc2c1 | > 30 | 
CCS(=O)(=O)c1ccc2oc(-c3ccc4occc4c3)nc2c1 |  | Activity (Mus musculus [5]): 73%
CC(C)C(=O)Nc1ccc2oc(-c3ccc(Cl)cc3)cc2c1 | > 30 | 
CCS(=O)(=O)c1ccc2oc(-c3ccc4ccccc4n3)nc2c1 |  | Activity (Mus musculus [4]): 59%
O=C(Nc1ccc2oc(-c3ccc(Cl)cc3)nc2c1)c1ccccc1 | > 30 | 
CCCC(=O)Nc1ccc2oc(-c3ccccc3)nc2c1 | 3 | 
CCS(=O)(=O)c1ccc2oc(-c3cccs3)nc2c1 |  | Activity (Mus musculus [3]): 29%
CC(C)CNc1ccc2oc(-c3ccc(Cl)cc3)nc2c1 | > 30 | 
CC(C)c1ccc2oc(-c3ccc(N)cc3O)nc2c1 | 1 | 
CCS(=O)(=O)c1ccc2nc(-c3ccc(Cl)c(Cl)c3)oc2c1 | 10.6 | 
CCS(=O)(=O)c1ccc2oc(-c3ccc(Cl)c(Cl)c3)nc2c1 | 3 | half-life [7]: 101 min; half-life [6]: 105 min; Activity (Mus musculus [1]): 138.3%; solubility kinetic [9]: 3 µM (≈ 1.07 µg/mL)
CCS(=O)(=O)c1ccc2oc(-c3ccc4c(c3)CCCC4)nc2c1 |  | Activity (Mus musculus [5]): 51%
CC(C)C(=O)Nc1ccc2oc(-c3ccccc3)nc2c1 | 0.8 | 
Nc1ccc2oc(-c3ccc(Cl)c(Cl)c3)nc2c1 |  | Activity (Mus musculus [4]): 107%
CCS(=O)(=O)c1ccc2oc(/C=C/c3ccccc3)nc2c1 |  | Activity (Mus musculus [5]): 53%
CC(C)C(=O)Nc1ccc2nc(-c3cccc(Cl)c3Cl)oc2c1 | > 30 | 
Cc1ccc(-c2nc3c(NC(=O)C(C)C)cccc3o2)cc1 | > 30 | 
CCS(=O)(=O)c1ccc2oc(Cc3ccc4ccccc4c3)nc2c1 | > 30 | 
NS(=O)(=O)c1ccc2oc(-c3ccc(Cl)cc3)nc2c1 |  | Activity (Mus musculus [3]): 60%
